For 25 molecules, EC50, IC50 and CC50 results are on record in ChEMBL document CHEMBL1130297, “Synthesis of 5,6-dihydro-4-hydroxy-2-pyrones as HIV-1 protease inhibitors: the profound effect of polarity on antiviral activity” (J Med Chem, 1997).

Some results are limits rather than exact numbers.

The first series concerns CCRF-CEM. Kind of series: Antiviral activity in HIV infected CEM cells. The settings on record: Homo sapiens. The format is functional, cell-based. A digest of the protocol:
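Cytopathic-effect protection assay in HIV-infected CEM cells by a standard protocol. EC50 taken as the concentration at which 50% of cells are protected from cytopathic effects.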
For the molecule `Cc1ccc(C(C)(C)C)c(SC2=C(O)OC(CCc3ccccc3)(c3ccccc3)CC2=O)c1` (stereo not drawn), the concentration giving a half-maximal response (EC50) (in general, the concentration needed to bring the measured effect to its halfway point) was over 55 µM.
The same measure, in the same setting: then `Cc1cc(SC2=C(O)OC(CCc3ccccc3)(c3ccccc3)CC2=O)c(C(C)(C)C)cc1OCCO` (stereo not drawn), with over 20 µM.
Same read-out and setting: next, `Cc1ccc(C(C)(C)C)c(SC2=C(O)OC(CCc3ccccc3)(c3ccc(OCCO)cc3)CC2=O)c1` (stereo not drawn): 9.4 µM.
The same measure, in the same setting: then `Cc1ccc(C(C)(C)C)c(SC2=C(O)OC(CCc3ccc(O)cc3)(c3ccccc3)CC2=O)c1` (stereo not drawn), with over 69 µM; and `Cc1cc(SC2=C(O)OC(CCc3ccccc3)(c3ccc(OCCO)cc3)CC2=O)c(C(C)(C)C)cc1OCCO` (stereo not drawn), with 1.8 µM.
On to `Cc1cc(SC2=C(O)OC(CCc3ccccc3)(c3ccccc3)CC2=O)c(C(C)(C)C)cc1O` (stereo not drawn), for which the EC50 is over 23 µM.
Still for that read-out and setting: next, `Cc1cc(SC2=C(O)OC(CCc3ccc(O)cc3)(c3ccc(O)cc3)CC2=O)c(C(C)(C)C)cc1CO` (stereo not drawn): over 21 µM.
The same measure, in the same setting: next, `Cc1ccc(C(C)(C)C)c(SC2=C(O)OC(CCc3ccccc3)(c3ccc(O)cc3)CC2=O)c1` (stereo not drawn): over 23 µM; `Cc1cc(SC2=C(O)OC(CCc3ccc(O)cc3)(c3ccccc3)CC2=O)c(C(C)(C)C)cc1CO` (stereo not drawn): 4.7 µM; `Cc1ccc(C(C)(C)C)c(SC2=C(O)OC(CCc3ccccc3)(c3ccc(N)cc3)CC2=O)c1` (stereo not drawn): over 67 µM.
On the same count and under the same terms, then `Cc1cc(SC2=C(O)OC(CCc3ccc(N)cc3)(C3CCCCC3)CC2=O)c(C(C)(C)C)cc1CO` (stereo not drawn), with 1.4 µM; and `Cc1cc(SC2=C(O)OC(CCc3ccccc3)(c3ccc(OCCO)cc3)CC2=O)c(C(C)(C)C)cc1O` (stereo not drawn), with 4.2 µM; and `Cc1cc(SC2=C(O)OC(CCc3cccc(O)c3)(c3ccccc3)CC2=O)c(C(C)(C)C)cc1CO` (stereo not drawn), with 6.1 µM.
In turn, `COc1cc(C(C)(C)C)c(SC2=C(O)OC(CCc3ccccc3)(c3ccccc3)CC2=O)cc1C` (stereo not drawn) displayed an EC50 of over 33 µM.
Same read-out and setting: next, `Cc1cc(SC2=C(O)OC(CCc3ccc(N)cc3)(c3ccccc3)CC2=O)c(C(C)(C)C)cc1CO` (stereo not drawn): 3.7 µM; `Cc1cc(SC2=C(O)OC(CCc3ccc(O)cc3)(C3CCCCC3)CC2=O)c(C(C)(C)C)cc1CO` (stereo not drawn): 0.5 µM.
In the case of `COc1ccc(C2(CCc3ccc(O)cc3)CC(=O)C(Sc3cc(C)c(CO)cc3C(C)(C)C)=C(O)O2)cc1` (stereo not drawn), a half-maximal response (EC50) required 2 µM.
On the same count and under the same terms, then `Cc1cc(SC2=C(O)OC(CCc3ccccc3)(c3ccc(OCCO)cc3)CC2=O)c(C(C)(C)C)cc1CO` (stereo not drawn), with 4.2 µM; and `Cc1cc(SC2=C(O)OC(CCc3ccc(O)cc3)(C(C)C)CC2=O)c(C(C)(C)C)cc1CO` (stereo not drawn), with 0.6 µM.
On the same count and under the same terms, then `Cc1cc(SC2=C(O)OC(CCc3ccc(N)cc3)(C(C)C)CC2=O)c(C(C)(C)C)cc1CO` (stereo not drawn), with 0.5 µM; and `Cc1cc(SC2=C(O)OC(C)(CCc3ccc(O)cc3)CC2=O)c(C(C)(C)C)cc1CO` (stereo not drawn), with 2.5 µM; and `Cc1cc(SC2=C(O)OC(CCc3cccc(N)c3)(c3ccccc3)CC2=O)c(C(C)(C)C)cc1CO` (stereo not drawn), with 3.1 µM.
Same read-out and setting: then `Cc1ccc(C(C)(C)C)c(SC2=C(O)OC(CCc3ccc(N)cc3)(c3ccccc3)CC2=O)c1` (stereo not drawn), with over 54 µM.
In turn, `Cc1cc(SC2=C(O)OC(CCc3ccccc3)(c3ccccc3)CC2=O)c(C(C)(C)C)cc1CO` (stereo not drawn) displayed an EC50 of 2.5 µM.
Same read-out and setting: then `COCc1cc(C(C)(C)C)c(SC2=C(O)OC(CCc3ccccc3)(c3ccc(OCCO)cc3)CC2=O)cc1C` (stereo not drawn), with over 18 µM.

The next series has as its target Human immunodeficiency virus type 1 protease (Human immunodeficiency virus 1, UniProt Q72874). Kind of series: In vitro inhibition activity against HIV-1 protease.
Conditions: not given
A digest of the protocol: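 HIV-1 protease inhibition read by HPLC assay at pH 6.2, modified from an earlier method. Buffer: 1.0 mM dithiothreitol, 80 mM MES, 160 mM NaCl, 1.0 mM EDTA, 0.1% polyethylene glycol (MW 8000). Final protease concentration 1.5 nM. IC50 values reported.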
On to `Cc1cc(SC2=C(O)OC(CCc3ccccc3)(c3ccccc3)CC2=O)c(C(C)(C)C)cc1OCCO` (stereo not drawn), for which the IC50 (commonly the concentration needed to halve the response being measured) stood at 0.0068 µM.
`Cc1ccc(C(C)(C)C)c(SC2=C(O)OC(CCc3ccccc3)(c3ccc(OCCO)cc3)CC2=O)c1` (stereo not drawn): the half-inhibitory concentration (IC50) came out at 0.012 µM.
On the same count and under the same terms, next, `Cc1ccc(C(C)(C)C)c(SC2=C(O)OC(CCc3ccc(O)cc3)(c3ccccc3)CC2=O)c1` (stereo not drawn): 0.011 µM; `Cc1cc(SC2=C(O)OC(CCc3ccccc3)(c3ccc(OCCO)cc3)CC2=O)c(C(C)(C)C)cc1OCCO` (stereo not drawn): 0.0064 µM; `Cc1cc(SC2=C(O)OC(CCc3ccccc3)(c3ccccc3)CC2=O)c(C(C)(C)C)cc1O` (stereo not drawn): 0.033 µM.
The same measure, in the same setting: next, `Cc1cc(SC2=C(O)OC(CCc3ccc(O)cc3)(c3ccc(O)cc3)CC2=O)c(C(C)(C)C)cc1CO` (stereo not drawn): 0.12 µM.
The same measure, in the same setting: then `Cc1ccc(C(C)(C)C)c(SC2=C(O)OC(CCc3ccccc3)(c3ccc(O)cc3)CC2=O)c1` (stereo not drawn), with 0.04 µM; and `Cc1cc(SC2=C(O)OC(CCc3ccc(O)cc3)(c3ccccc3)CC2=O)c(C(C)(C)C)cc1CO` (stereo not drawn), with 0.0017 µM.
Turning to `Cc1ccc(C(C)(C)C)c(SC2=C(O)OC(CCc3ccccc3)(c3ccc(N)cc3)CC2=O)c1` (stereo not drawn), the half-maximal inhibitory concentration (IC50) stood at 0.032 µM.
Still for that read-out and setting: then `Cc1cc(SC2=C(O)OC(CCc3ccc(N)cc3)(C3CCCCC3)CC2=O)c(C(C)(C)C)cc1CO` (stereo not drawn), with 0.0032 µM.
On the same count and under the same terms, next, `Cc1cc(SC2=C(O)OC(CCc3ccccc3)(c3ccc(OCCO)cc3)CC2=O)c(C(C)(C)C)cc1O` (stereo not drawn): 0.0037 µM; `Cc1cc(SC2=C(O)OC(CCc3cccc(O)c3)(c3ccccc3)CC2=O)c(C(C)(C)C)cc1CO` (stereo not drawn): 0.0025 µM.
Same read-out and setting: then `COc1cc(C(C)(C)C)c(SC2=C(O)OC(CCc3ccccc3)(c3ccccc3)CC2=O)cc1C` (stereo not drawn), with 0.015 µM; and `Cc1cc(SC2=C(O)OC(CCc3ccc(N)cc3)(c3ccccc3)CC2=O)c(C(C)(C)C)cc1CO` (stereo not drawn), with 0.0031 µM; and `Cc1cc(SC2=C(O)OC(CCc3ccc(O)cc3)(C3CCCCC3)CC2=O)c(C(C)(C)C)cc1CO` (stereo not drawn), with 0.0041 µM.
For `Cc1cc(SC2=C(O)OC(CCc3ccccc3)(c3ccc(OCCO)cc3)CC2=O)c(C(C)(C)C)cc1CO` (stereo not drawn), the IC50 is 0.0014 µM.
Same read-out and setting: then `Cc1cc(SC2=C(O)OC(CCc3ccc(O)cc3)(C(C)C)CC2=O)c(C(C)(C)C)cc1CO` (stereo not drawn), with 0.0036 µM.
Same read-out and setting: next, `Cc1cc(SC2=C(O)OC(CCc3ccc(N)cc3)(C(C)C)CC2=O)c(C(C)(C)C)cc1CO` (stereo not drawn): 0.0027 µM; `Cc1cc(SC2=C(O)OC(C)(CCc3ccc(O)cc3)CC2=O)c(C(C)(C)C)cc1CO` (stereo not drawn): 0.0043 µM.
`Cc1cc(SC2=C(O)OC(CCc3cccc(N)c3)(c3ccccc3)CC2=O)c(C(C)(C)C)cc1CO` (stereo not drawn): the half-inhibitory concentration (IC50) came to 0.004 µM.
The same measure, in the same setting: then `Cc1ccc(C(C)(C)C)c(SC2=C(O)OC(CCc3ccc(N)cc3)(c3ccccc3)CC2=O)c1` (stereo not drawn), with 0.024 µM; and `Cc1cc(SC2=C(O)OC(CCc3ccccc3)(c3ccccc3)CC2=O)c(C(C)(C)C)cc1CO` (stereo not drawn), with 0.0066 µM.
The same measure, in the same setting: next, `COCc1cc(C(C)(C)C)c(SC2=C(O)OC(CCc3ccccc3)(c3ccc(OCCO)cc3)CC2=O)cc1C` (stereo not drawn): 0.0045 µM.

Tested on in another series: not listed separately
Kind of series: Cytotoxicity in CEM cells in the absence of virus. The format is cell-based. As to conditions: human, CEM (CCRF-CEM) cells; read-out: TC50 (the source's name). A digest of the protocol:
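Toxicity read in uninfected CEM cells (no virus present), run alongside the cellular antiviral protocol. Reported as TC50.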
For the molecule `Cc1ccc(C(C)(C)C)c(SC2=C(O)OC(CCc3ccccc3)(c3ccccc3)CC2=O)c1` (stereo not drawn), the CC50 was determined as 55 µM.
For `Cc1cc(SC2=C(O)OC(CCc3ccccc3)(c3ccccc3)CC2=O)c(C(C)(C)C)cc1OCCO` (stereo not drawn), the CC50 turned out to be 20 µM.
Same read-out and setting: then `Cc1ccc(C(C)(C)C)c(SC2=C(O)OC(CCc3ccccc3)(c3ccc(OCCO)cc3)CC2=O)c1` (stereo not drawn), with 23 µM; and `Cc1ccc(C(C)(C)C)c(SC2=C(O)OC(CCc3ccc(O)cc3)(c3ccccc3)CC2=O)c1` (stereo not drawn), with 69 µM; and `Cc1cc(SC2=C(O)OC(CCc3ccccc3)(c3ccc(OCCO)cc3)CC2=O)c(C(C)(C)C)cc1OCCO` (stereo not drawn), with 25 µM.
Same read-out and setting: then `Cc1cc(SC2=C(O)OC(CCc3ccccc3)(c3ccccc3)CC2=O)c(C(C)(C)C)cc1O` (stereo not drawn), with 23 µM.
With `Cc1cc(SC2=C(O)OC(CCc3ccc(O)cc3)(c3ccc(O)cc3)CC2=O)c(C(C)(C)C)cc1CO` (stereo not drawn), the CC50 worked out at 21 µM.
For `Cc1ccc(C(C)(C)C)c(SC2=C(O)OC(CCc3ccccc3)(c3ccc(O)cc3)CC2=O)c1` (stereo not drawn), the CC50 came out at 23 µM.
As to `Cc1cc(SC2=C(O)OC(CCc3ccc(O)cc3)(c3ccccc3)CC2=O)c(C(C)(C)C)cc1CO` (stereo not drawn), the CC50 is over 100 µM.
Same read-out and setting: next, `Cc1ccc(C(C)(C)C)c(SC2=C(O)OC(CCc3ccccc3)(c3ccc(N)cc3)CC2=O)c1` (stereo not drawn): 67 µM.
On the same count and under the same terms, next, `Cc1cc(SC2=C(O)OC(CCc3ccc(N)cc3)(C3CCCCC3)CC2=O)c(C(C)(C)C)cc1CO` (stereo not drawn): 80 µM; `Cc1cc(SC2=C(O)OC(CCc3ccccc3)(c3ccc(OCCO)cc3)CC2=O)c(C(C)(C)C)cc1O` (stereo not drawn): 27 µM; `Cc1cc(SC2=C(O)OC(CCc3cccc(O)c3)(c3ccccc3)CC2=O)c(C(C)(C)C)cc1CO` (stereo not drawn): over 100 µM.
The same measure, in the same setting: next, `COc1cc(C(C)(C)C)c(SC2=C(O)OC(CCc3ccccc3)(c3ccccc3)CC2=O)cc1C` (stereo not drawn): 33 µM; `Cc1cc(SC2=C(O)OC(CCc3ccc(N)cc3)(c3ccccc3)CC2=O)c(C(C)(C)C)cc1CO` (stereo not drawn): 94 µM; `Cc1cc(SC2=C(O)OC(CCc3ccc(O)cc3)(C3CCCCC3)CC2=O)c(C(C)(C)C)cc1CO` (stereo not drawn): 75 µM.
For `COc1ccc(C2(CCc3ccc(O)cc3)CC(=O)C(Sc3cc(C)c(CO)cc3C(C)(C)C)=C(O)O2)cc1` (stereo not drawn), the CC50 was over 100 µM.
Still for that read-out and setting: next, `Cc1cc(SC2=C(O)OC(CCc3ccccc3)(c3ccc(OCCO)cc3)CC2=O)c(C(C)(C)C)cc1CO` (stereo not drawn): 67 µM.
The same measure, in the same setting: then `Cc1cc(SC2=C(O)OC(CCc3ccc(O)cc3)(C(C)C)CC2=O)c(C(C)(C)C)cc1CO` (stereo not drawn), with over 100 µM; and `Cc1cc(SC2=C(O)OC(CCc3ccc(N)cc3)(C(C)C)CC2=O)c(C(C)(C)C)cc1CO` (stereo not drawn), with over 100 µM.
Still for that read-out and setting: next, `Cc1cc(SC2=C(O)OC(C)(CCc3ccc(O)cc3)CC2=O)c(C(C)(C)C)cc1CO` (stereo not drawn): over 100 µM; `Cc1cc(SC2=C(O)OC(CCc3cccc(N)c3)(c3ccccc3)CC2=O)c(C(C)(C)C)cc1CO` (stereo not drawn): 23 µM; `Cc1ccc(C(C)(C)C)c(SC2=C(O)OC(CCc3ccc(N)cc3)(c3ccccc3)CC2=O)c1` (stereo not drawn): 54 µM.
Consider `Cc1cc(SC2=C(O)OC(CCc3ccccc3)(c3ccccc3)CC2=O)c(C(C)(C)C)cc1CO` (stereo not drawn), for which the CC50 amounted to 66 µM.
Turning to `COCc1cc(C(C)(C)C)c(SC2=C(O)OC(CCc3ccccc3)(c3ccc(OCCO)cc3)CC2=O)cc1C` (stereo not drawn), the CC50 worked out at 18 µM.
